The target of the first assay is Probable G-protein coupled receptor 34 (Mus musculus, UniProt Q9R1K6). Nature of the assay: Agonist activity at mouse GPR34 expressed in HEK293 cells co-transfected with AP-TGFalpha/Galphaq/i1 assessed as induction of ectodomain shedding of membrane bound AP-TGFalpha after 1 hr by p-NPP substrate based microplate reader analysis. The gist of the method: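 HEK293 cells transiently transfected with AP-TGFα, chimeric Gα and mouse GPR34 vectors, then treated with compound. Empty-vector cells (AP-TGFα plus chimeric Gα) served as background. Receptor-specific AP-TGFα release was taken after subtracting that background, and concentration-response curves gave EC50 and Emax. Mean and SEM of 3−8 independent experiments.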
Sequence of Probable G-protein coupled receptor 34 (Q9R1K6 whole entry, the tested form may be a part): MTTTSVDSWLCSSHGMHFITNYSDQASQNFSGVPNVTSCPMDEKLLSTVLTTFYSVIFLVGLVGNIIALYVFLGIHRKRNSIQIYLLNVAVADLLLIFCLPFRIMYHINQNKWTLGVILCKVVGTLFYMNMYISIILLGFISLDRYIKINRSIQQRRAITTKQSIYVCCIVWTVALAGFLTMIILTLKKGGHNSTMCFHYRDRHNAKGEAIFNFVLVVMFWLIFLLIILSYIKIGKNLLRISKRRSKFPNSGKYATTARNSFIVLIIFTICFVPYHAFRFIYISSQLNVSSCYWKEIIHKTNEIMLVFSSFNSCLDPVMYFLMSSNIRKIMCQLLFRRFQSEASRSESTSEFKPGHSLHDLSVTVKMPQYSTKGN
Sequence of G protein-coupled receptor 34a (Q6XCC7 1-389): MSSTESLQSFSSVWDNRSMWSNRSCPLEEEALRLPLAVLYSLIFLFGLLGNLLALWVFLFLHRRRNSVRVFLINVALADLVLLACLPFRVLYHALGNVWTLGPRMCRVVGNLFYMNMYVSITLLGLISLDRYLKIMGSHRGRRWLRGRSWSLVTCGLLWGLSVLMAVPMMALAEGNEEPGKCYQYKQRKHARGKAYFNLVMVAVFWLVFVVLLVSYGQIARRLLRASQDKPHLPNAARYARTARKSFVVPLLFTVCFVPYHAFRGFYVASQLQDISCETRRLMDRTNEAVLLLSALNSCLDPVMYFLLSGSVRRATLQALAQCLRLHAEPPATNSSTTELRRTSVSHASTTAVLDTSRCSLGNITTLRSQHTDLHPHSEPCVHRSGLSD
Take `CCCCCCCC/C=C\CCCCCCCC(=O)OCCOP(=O)(O)OC[C@H](N)C(=O)O`: the EC50 is above 3.16 µM.
The same measure, in the same setting: for `CCCCCCCCCCCOc1ccccc1CCC(=O)O[C@H]1COCC[C@@H]1OP(=O)(O)OC[C@H](N)C(=O)O` the value was above 3.16 µM; for `CCCCCCCCCCCOc1ccccc1CCC(=O)O[C@H]1CCOC[C@H]1OP(=O)(O)OC[C@H](N)C(=O)O`, above 3.16 µM.
`CCCCCCCC/C=C\CCCCCCCC(=O)O[C@@H](C)COP(=O)(O)OC[C@H](N)C(=O)O`: the EC50 is above 3.16 µM.

Another assay addresses G protein-coupled receptor 34a (Danio rerio, UniProt Q6XCC7). The experiment in a line: Agonist activity at zebrafish GPR34 type a expressed in HEK293 cells co-transfected with AP-TGFalpha/Galphaq/i1 assessed as induction of ectodomain shedding of membrane bound AP-TGFalpha after 1 hr by p-NPP substrate based microplate reader analysis.
As for `CCOC[C@H](COC(=O)CCc1ccccc1OCc1cccc(Oc2ccccc2)c1)OP(=O)(O)OC[C@H](N)C(=O)O`, the EC50 was above 3.16 µM.

A further assay deals with Putative P2Y purinoceptor 10 (Mus musculus, UniProt Q8BFU7). The experiment in a line: Agonist activity at mouse P2Y10 expressed in HEK293 cells co-transfected with AP-TGFalpha/Galphaq/i1 assessed as induction of ectodomain shedding of membrane bound AP-TGFalpha after 1 hr by p-NPP substrate based microplate reader analysis. An outline of the steps: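 Run the same way as the GPR34 shedding assay, but with a mouse P2Y10 expression vector in HEK293 cells alongside AP-TGFα and chimeric Gα. Receptor-specific AP-TGFα release was found by subtracting the empty-vector background. EC50 and Emax came from concentration-response curves. Mean and SEM of 3−8 independent experiments.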
Sequence of Putative P2Y purinoceptor 10 (Q8BFU7 whole entry, the tested form may be a part): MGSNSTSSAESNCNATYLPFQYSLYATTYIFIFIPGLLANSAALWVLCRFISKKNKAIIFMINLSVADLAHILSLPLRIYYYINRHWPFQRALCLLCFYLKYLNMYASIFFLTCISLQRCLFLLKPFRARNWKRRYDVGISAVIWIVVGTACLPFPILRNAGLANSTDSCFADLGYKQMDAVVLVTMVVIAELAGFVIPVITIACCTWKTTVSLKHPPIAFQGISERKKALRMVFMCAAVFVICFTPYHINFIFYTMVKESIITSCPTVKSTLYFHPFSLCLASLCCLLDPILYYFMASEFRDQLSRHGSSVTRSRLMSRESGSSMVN
On to `CCOC[C@H](COC(=O)CCc1ccccc1OCc1cccc(Oc2ccccc2)c1)OP(=O)(O)OC[C@H](N)C(=O)O`, for which the EC50 is above 3.16 µM.
On to `CCCCCCCC/C=C\CCCCCCCC(=O)OC[C@@H](COCCC)OP(=O)(O)OC[C@H](N)C(=O)O`, for which the EC50 was above 3.16 µM.
With `COC[C@H](COC(=O)CCc1ccccc1OCc1cccc(Oc2ccccc2)c1)OP(=O)(O)OC[C@H](N)C(=O)O`, the EC50 is above 3.16 µM.
Regarding `CCCCCCCC/C=C\CCCCCCCC(=O)OC[C@H](COC)OP(=O)(O)OC[C@H](N)C(=O)O`, the EC50 is above 3.16 µM.
`CCCCCCCC/C=C\CCCCCCCC(=O)OC[C@@H](COC)OP(=O)(O)OC[C@H](N)C(=O)O`: the EC50 is above 3.16 µM.
As to `CCCCCCCC/C=C\CCCCCCCC(=O)OC[C@@H](COCC)OP(=O)(O)OC[C@H](N)C(=O)O`, the EC50 is above 3.16 µM.

For orientation: EC50 means the concentration needed to bring the measured effect to its halfway point.

The values are drawn from BindingDB's records for doi:10.1021/acs.jmedchem.0c01126 (The University of Tokyo, 2020).
